Data on 19 compounds can be found in ChEMBL document CHEMBL1141397, “Pharmacophore-based design of sphingosine 1-phosphate-3 receptor antagonists that include a 3,4-dialkoxybenzophenone scaffold” (J Med Chem, 2007).

pIC50: −log10 of the molar value. Where only a bound is given, the exact number is not on record here.

Holding throughout (type): functional, cell-based
The target in experiment [1] is T1, Sphingosine 1-phosphate receptor 3 (Homo sapiens, UniProt Q99500). In words: Antagonist activity against human S1P3 receptor assessed as inhibition of S1P-induced intracellular calcium mobilization in CHO-K1 cells. The method, boiled down: (§1)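 CHO-K1 cells stably transfected with the S1P1, S1P2 or S1P3 receptor, grown in Ham's F12K with G418 (200 µg/mL). Cells plated at 20 000/well in Ham's medium with 1% FBS for 24 h at 37 °C, washed, then held in Ham's medium for a further 24 h. Cells are washed with HBSS containing sulfinpyrazone (0.25 mmol/L) and loaded with Fura-2.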
T1 sequence (Q99500 whole entry): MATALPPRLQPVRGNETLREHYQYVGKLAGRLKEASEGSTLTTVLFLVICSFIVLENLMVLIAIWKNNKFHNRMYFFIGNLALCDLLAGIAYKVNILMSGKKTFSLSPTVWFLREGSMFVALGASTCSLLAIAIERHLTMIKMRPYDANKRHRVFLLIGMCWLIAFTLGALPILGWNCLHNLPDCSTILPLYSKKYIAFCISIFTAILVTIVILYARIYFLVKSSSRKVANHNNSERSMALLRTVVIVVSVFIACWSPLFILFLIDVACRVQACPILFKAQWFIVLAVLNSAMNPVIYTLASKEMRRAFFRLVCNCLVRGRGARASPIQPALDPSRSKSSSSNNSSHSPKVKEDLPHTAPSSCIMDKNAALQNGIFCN
In general terms: Calcium assays in cells follow changes in intracellular calcium, usually with a dye or a luminescent sensor.

Experiment [2] addresses T2, Sphingosine 1-phosphate receptor 1 (Homo sapiens, UniProt P21453). In words: Antagonist activity against human S1P1 receptor assessed as inhibition of S1P-induced intracellular calcium mobilization in CHO-K1 cells. An outline of the steps:
as §1

The target in experiment [3] is Sphingosine 1-phosphate receptor 2 (Homo sapiens) (UniProt O95136). In words: Antagonist activity against human S1P2 receptor assessed as inhibition of S1P-induced intracellular calcium mobilization in CHO-K1 cells at 10 uM. The method, boiled down:
as §1

Experiment [4] has as its target T1, Sphingosine 1-phosphate receptor 3. In words: Antagonist activity against human S1P3 receptor assessed as inhibition of S1P-induced intracellular calcium mobilization in CHO-K1 cells at 10 uM. An outline of the steps:
as §1

Experiment [5] has as its target T2, Sphingosine 1-phosphate receptor 1. The experiment can be described thus: Activity at human S1P1 receptor assessed as inhibition of S1P-induced intracellular calcium mobilization in CHO-K1 cells at 10 uM. An outline of the steps:
as §1

T2 sequence (P21453 whole entry): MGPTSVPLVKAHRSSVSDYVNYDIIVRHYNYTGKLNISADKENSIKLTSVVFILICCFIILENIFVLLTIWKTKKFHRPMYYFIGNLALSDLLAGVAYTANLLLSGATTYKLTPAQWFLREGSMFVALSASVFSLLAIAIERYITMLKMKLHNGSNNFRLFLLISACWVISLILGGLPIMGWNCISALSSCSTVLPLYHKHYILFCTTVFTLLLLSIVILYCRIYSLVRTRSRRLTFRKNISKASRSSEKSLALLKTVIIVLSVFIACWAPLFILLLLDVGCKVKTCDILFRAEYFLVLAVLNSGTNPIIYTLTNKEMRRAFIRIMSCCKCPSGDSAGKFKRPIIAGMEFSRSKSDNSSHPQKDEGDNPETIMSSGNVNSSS
Chain of Sphingosine 1-phosphate receptor 2 (Homo sapiens) (O95136 whole entry): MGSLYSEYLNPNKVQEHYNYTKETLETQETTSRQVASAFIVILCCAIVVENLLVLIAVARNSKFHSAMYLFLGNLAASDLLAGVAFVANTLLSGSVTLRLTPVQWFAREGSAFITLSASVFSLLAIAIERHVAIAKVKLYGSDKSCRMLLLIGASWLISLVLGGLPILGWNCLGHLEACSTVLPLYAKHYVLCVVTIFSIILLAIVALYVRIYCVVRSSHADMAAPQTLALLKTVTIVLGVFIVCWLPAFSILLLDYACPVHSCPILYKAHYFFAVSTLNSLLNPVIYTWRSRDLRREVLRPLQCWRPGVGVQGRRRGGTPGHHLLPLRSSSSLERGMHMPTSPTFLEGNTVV

Turning to `COc1ccc(C2N[C@H](C(=O)O)CS2)cc1COc1c(C)cc(Cl)cc1C(C)C` (some centres not stated), the negative-log IC50 (pIC50) in experiment [1] was below 4.70.
In the case of `CCCCCCCCCc1cccc(C2N[C@H](C(=O)O)CS2)c1` (some centres not stated), in experiment [1], the negative-log IC50 (pIC50) was below 4.70.
With `CCCCCCCc1cccc(C2N[C@H](C(=O)O)CS2)c1` (some centres not stated), in experiment [1], the negative logarithm of the IC50 (pIC50) is 5.01.
Regarding `CCCCCCCCCCCCCCCCOc1ccc(/C(=N/NS(=O)(=O)c2cc(C(=O)O)cc(C(=O)O)c2)N2CCCCC2)cc1OC`, the pIC50 in experiment [2] is 5.21; in experiment [1], 5.46. In experiment [3], the inhibition is 35.9%.
In the same order, the values of `CCCCCCCCCCCCCCCCOc1ccc(/C(=N/NS(=O)(=O)c2cc(C(=O)O)cc(C(=O)O)c2)c2ccccc2)cc1OC` are 5.18, 5.53 and 40.9%.
For the compound `CCCCCCCCCCCCCC1N[C@H](C(=O)O)CS1` (some centres not stated), in experiment [4], the inhibition was below 10%.
As for `CCCCCCCCCCCCCCCCOc1ccc(/C(=N\NS(=O)(=O)c2cc(C(=O)O)cc(C(=O)O)c2)c2ccccc2)cc1OC`, the results for the pIC50 in experiment [2] and in experiment [1] were 5.37 and 5.45, respectively. For the same compound, the inhibition in experiment [3] was found to be 9.5%.
On to `CCCCCCCCCCCCCCCCCC(=O)Nc1ccc(C(=O)CC(=O)Cc2cc(C(=O)O)ccc2Oc2cc(C(=O)O)cc(C(=O)O)c2)cc1`, for which the negative-log IC50 (pIC50) in experiment [1] is 5.44.
In the case of `CCCCCCCCCCCC1N[C@H](C(=O)O)CS1` (some centres not stated), in experiment [1], the negative-log IC50 (pIC50) is 4.94.
Regarding `CCCCCCCCOc1ccc(/C(=N\NS(=O)(=O)c2cc(C(=O)O)cc(C(=O)O)c2)c2ccccc2)cc1OC`, the pIC50 in experiment [1] was 4.88. Besides, the inhibition in experiment [5] amounted to 32.9%; in experiment [3] it was 14%.
With `CCCCCCCCCCCCCCCCOc1ccc(/C(=N/NS(=O)(=O)c2cccc(C(=O)O)c2)c2ccccc2)cc1OC`, in experiment [4], the HI worked out at 34.4%. Moreover, the values for the inhibition in experiment [5] and in experiment [3] were 34.8% and -0.1%, respectively.
On to `CCCCOc1ccc(/C(=N/NS(=O)(=O)c2cc(C(=O)O)cc(C(=O)O)c2)c2ccccc2)cc1OC`, for which the inhibition is 6.7% in experiment [4], 24.2% in experiment [5] and 6.2% in experiment [3].
For `CCCCCCCCCCCCCCCCOc1ccc(/C(=N/NS(=O)(=O)c2cc(C(=O)O)cc(C(=O)O)c2)c2ccccc2)cc1`, the negative-log IC50 (pIC50) in experiment [1] is 5.01. In addition, the figures for the inhibition in experiment [5] and in experiment [3] were 17.2% and 20.5%, respectively.
Take `CCCCCCCCCCC1N[C@H](C(=O)O)CS1` (some centres not stated): the pIC50 in experiment [1] is 4.80.
Take `CCCCCCCCCCCCCCCCCNc1ccc(C(=O)CC(=O)Cc2cc(C(=O)O)ccc2Oc2cc(C(=O)O)cc(C(=O)O)c2)cc1`: in experiment [1], the negative logarithm of the IC50 (pIC50) was 5.34.
On the same count and under the same terms, with `CCCCCCCc1ccc(C2N[C@H](C(=O)O)CS2)cc1` (some centres not stated) the figure was 4.88.
Consider `CCCCCCCCOc1ccc(/C(=N/NS(=O)(=O)c2cc(C(=O)O)cc(C(=O)O)c2)c2ccccc2)cc1OC`, for which the pIC50 in experiment [1] is 4.94. The inhibition in experiment [5] is 12.7%; in experiment [3], -4.6%.
For `CCCCCCCCCCCCCCCCOc1ccc(/C(=N\NS(=O)(=O)c2cccc(C(=O)O)c2)c2ccccc2)cc1OC`, the inhibition in experiment [4] was 8.3%; in experiment [5], 1%; in experiment [3], -8.7%.
Consider `CCCCCCCCCCCCCCCCOc1ccc(S(=O)(=O)O)cc1C(=O)O`, for which, in experiment [1], the pIC50 was 5.06.

The pIC50 is −log10 of the IC50, conventionally taken in molar units. As a reminder, the inhibition is the change of the read-out against control, counted positive when it falls.
